NR2E3 ag-1: agonists of human nuclear receptor NR2E3. AID 2300. Q9Y5X4. GST-NR2E3/biotin-RetCOR TR-FRET, 1536-well. inhibition of corepressor binding, % at 4.78 µM. actives 0.12% (n = 320,000);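 active means percent inhibition above the cutoff of mean plus 3 SD of all tested compounds, set per screening campaign, cut at about 20% in these data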
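System: GST-NR2E3 and biotin-RetCOR proteins; probe or stimulus: 7 nM biotin-RetCOR; doses: compound at 4.8 µM, single dose; schedule: Compound–protein incubation for 5 h at 4 °C; detection: time-resolved FRET; read-out: percent inhibition; controls: biotin wells as high control, 0.6% DMSO wells as low control; format: 1536-well plates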
PG9 binder: binds the HIV-1 gp120 antibody PG9 | TR-FRET gp120-PG9 antibody binding | inhibition, % at 6.7 µM | actives 0.43% (n = 360,000) | AID 624416; in the data active means inhibition above about 8.5%
NR2E3 ag-2: activates human NR2E3 receptor. inhibition of corepressor binding, % at 3.98 µM. AID 602229. CHO-S Gal4-NCOR/VP16-NR2E3 two-hybrid, luciferase. Q9Y5X4. actives 0.35% (n = 360,000);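 active means inhibition above the mean of all tested compounds plus 3 SD, cut at about 70% in these data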;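 further: higher means lower luciferase signal from less NR2E3 corepressor binding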
Rev-erbA mod: modulates human Rev-erb alpha binding to DNA; AID 1259318; P20393; activity, % at 10 µM; actives 0.79% (n = 370,000); Rev-erbα–FITC-DNA binding, fluorescence polarization, 90 min;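 active means activity above about 14%, limit read from the data; passing the limit was not always enough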
NR1D1 mod conf: confirmation of modulators of human Rev-erb alpha DNA binding. shares compounds with Rev-erbA mod. Rev-erb alpha FITC-DNA binding, fluorescence polarization, 90 min. activation, % at 25 µM. actives 61% (n = 3,000). AID 1259319;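 active means activation at or above a set limit, or at least 3 SD above the negative control mean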
RORg DNA counter: counter-screen for Rev-erb alpha modulators: RORgamma DNA binding. actives 8% (n = 910). shares compounds with Rev-erbA mod. purified RORgamma protein-FITC-DNA binding, fluorescence polarization. IC50, µM;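 active means Compounds whose fitted half-maximal concentration for disrupting protein-DNA binding is below 10 micromolar; the record names Rev-erb in its text, so the target is in doubt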
Large screens that a line does not name were inactive (follow-up assays come after a bar, where shown). This is a sample that favours compounds with a hit; in the whole collection about 1.4% have one here.

O=c1[nH]c(Cc2ccc(F)cc2)nc2scc(-c3ccc(F)cc3)c12	Rev-erbA mod 35 | NR1D1 mod conf 36 | RORg DNA counter inactive
O=c1c2ccccc2nc2sc3ccccc3n12	Rev-erbA mod 22 | NR1D1 mod conf 32 | RORg DNA counter inactive
Cc1cc2nc(-c3cccc(Cl)c3)c(CC(C)(C)C)n2c(C)c1Br	Rev-erbA mod 15 (no result: NR2E3 ag-1) | NR1D1 mod conf inactive
CCOc1cccc2sc(NC(=O)c3ccc(Br)s3)nc12	Rev-erbA mod 29.6 | NR1D1 mod conf 33.4 | RORg DNA counter inactive
O=C(Nc1ccc(Oc2ccccc2)cc1)C1CCN(c2nnc(-n3cccc3)s2)CC1	none (no result: NR2E3 ag-1, PG9 binder, NR2E3 ag-2)
CN(CC(=O)Nc1ccc(Cl)c(C(F)(F)F)c1)C(=O)c1cn2ccccc2n1	Rev-erbA mod 20 | NR1D1 mod conf inactive
C=CCn1cc(/C=C/c2cc[n+](C)cc2)c2ccccc21	Rev-erbA mod 168 | NR1D1 mod conf 143 | RORg DNA counter inactive
S=C(Nc1cccc(Br)c1)OC1CCC12CCC(c1ccccc1)CC2 (stereo unspecified)	none (no result: NR2E3 ag-1, PG9 binder, NR2E3 ag-2)
O=C(CSc1nc2ccccc2c(=O)n1-c1ccc(F)c(Cl)c1)Nc1cccc(S(=O)(=O)N2CCOCC2)c1	Rev-erbA mod 37.9 | NR1D1 mod conf 19.3
COc1ccc2nc(NC(=O)C(NS(=O)(=O)c3cccc4nsnc34)C(C)C)sc2c1 (stereo unspecified)	Rev-erbA mod 31.0 | NR1D1 mod conf 18.2
C=CCSc1nc(N)c(C#N)c(-c2ccccc2)c1C#N	Rev-erbA mod 49.9 | NR1D1 mod conf 32.1 | RORg DNA counter inactive
Cn1nnnc1SCc1nc2ccccc2s1	Rev-erbA mod 21.7 | NR1D1 mod conf inactive
O=C(NCC(c1ccccc1)c1ccccc1)[C@H](Cc1c[nH]c2ccccc12)NC1(C(=O)NC2CCCCC2)CCC1	none (no result: NR2E3 ag-1, PG9 binder, NR2E3 ag-2)
Cc1cc(C)cc(OCC(=O)NNC(=S)NC(=O)C2CC2)c1	Rev-erbA mod 33.0 | NR1D1 mod conf inactive
O=C(Nc1nnc(-c2ccccc2)s1)c1ccc(F)cc1	none
CN(C)c1cccc(/C=C2\CC3(OC(=O)c4ccc(Cl)cc4)CCCN2C3)c1 (stereo unspecified)	none (no result: NR2E3 ag-1, PG9 binder, NR2E3 ag-2)
COc1ccc(NC(=O)/C(C#N)=C\c2ccc(N3CCOCC3)o2)cc1	Rev-erbA mod 65.3 | NR1D1 mod conf 40.5 | RORg DNA counter inactive
CCNC(=O)C[C@H]1CC[C@H]2[C@@H](COc3ccc(NC(=O)Nc4ccccc4)cc3C(=O)N2C)O1	Rev-erbA mod 34 (no result: NR2E3 ag-1, PG9 binder, NR2E3 ag-2) | NR1D1 mod conf 13
Cc1cc(C)cc(NC(=O)OC2CC3CC2[C@H]2CCCCN2[C@H]3Cc2ccccc2)c1 (stereo partly specified)	none (no result: NR2E3 ag-1, PG9 binder, NR2E3 ag-2)
Cc1cc(=O)oc2cc(OCC(=O)Nc3ccc(F)cc3F)ccc12	Rev-erbA mod 20.9 (no result: NR2E3 ag-1) | NR1D1 mod conf inactive
COCCNC(=S)N(Cc1cc2cc(C)ccc2n2nnnc12)C1CCCC1	Rev-erbA mod 54 | NR1D1 mod conf 22
O[C@H](COc1ccc(C(F)(F)F)cc1)CN1CCC(C(O)(c2ccccc2)c2ccccc2)CC1	none (no result: NR2E3 ag-1, PG9 binder, NR2E3 ag-2)
O=C(OCc1cn(Cc2ccc(F)cc2)nn1)N1CCCC1	none (no result: NR2E3 ag-1, PG9 binder, NR2E3 ag-2)
COC(=O)[C@H](C)NC(=O)[C@@H]1CCCN1C(=O)CNP(=O)(OCc1ccccc1)OCc1ccccc1	none (no result: NR2E3 ag-1, PG9 binder, NR2E3 ag-2)
O=C(CSc1nnc(-c2cccs2)n1Cc1ccco1)Nc1ccc(Oc2ccccc2)cc1	none (no result: NR2E3 ag-1, PG9 binder, NR2E3 ag-2)
Cc1cc(C)c2c(C)c(C(=O)NCc3ccc(S(N)(=O)=O)cc3)oc2c1	Rev-erbA mod 28 | NR1D1 mod conf 20
S=c1[nH]nc(-c2n[nH]c3c2CCC3)n1N=Cc1ccc(OCc2ccccc2)cc1	none (no result: NR2E3 ag-1, PG9 binder, NR2E3 ag-2)
Cc1cccc(C)c1NC(=O)COC(=O)c1cc(-c2cccnc2)nc2ccccc12	Rev-erbA mod 19.2 | NR1D1 mod conf 21.2
O=C(CSc1nnnn1-c1ccccc1)Nc1ccc(Cl)cc1	none
CCCCCCCCCCCCCCCC(=O)OC[C@H](NC(=O)C(Cl)Cl)[C@H](O)c1ccc([N+](=O)[O-])cc1	none (no result: NR2E3 ag-1, PG9 binder, NR2E3 ag-2)
COc1ccc2[nH]c3c(Cl)ncnc3c2c1	none
CCn1c(SCC(=O)Nc2ccc(C(C)=O)cc2)nc2nc3c(cc2c1=O)CCCC3	Rev-erbA mod 17 | NR1D1 mod conf inactive

Bioassay records from PubChem.
